Results on two molecules are retold here after publication PMC7486978 (Molecular pharmaceutics, 2019).

Bridge positions count the residues as written; N and C are the ends. Peptide text beside a SMILES is read from it. * marks the point of attachment. NOTA(2S-Bn(4-NHCS)) = O=C(O)CN1CCN(CC(=O)O)C[C@H](Cc2ccc(NC(=S)*)cc2)N(CC(=O)O)CC1

The nature of one data set: in vivo. Format: in vivo, BALB/c nude mice. The following applies: female, BALB/c nude, mouse, in vivo, total radioactivity.
Another data set relates to MCF-7 xenograft mice. Briefly: in vivo. The data set is classed as in vivo, BALB/c nude mice. Particulars: for tumor uptake (biodistribution): no blocking, mean ± SD.
Data set [1] is described as follows: In vitro stability in PBS. Format: physicochemical. The following applies: PBS pH 7.4, 37 °C, 2 h, 14.8 MBq; analytical radio-HPLC. In a few lines:
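⁶⁸Ga-labelled test compound was prepared by heating precursor with [⁶⁸Ga]GaCl₃ in sodium acetate buffer (final pH about 4.0) at 90 °C for 5 min and used unpurified. Tracer (14.8 MBq) was held in PBS pH 7.4 at 37 °C for 2 h.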

The test system of the next data set is MCF-7 cells. Description: In vitro cell uptake and blocking study. Format: cell-based, human. The following applies: 100 times excess (100 pmol) nonradioactive RGD, NGR, RGD+NGR or NGR-RGD 15 min in advance; 2 h at 37 °C.
The test system of the next data set is MCF-7 tumor xenograft. Briefly: Small-animal PET/CT imaging, ROI tumor uptake. Format: in vivo, BALB/c nude mice. The following applies: MCF-7 xenograft, 30 min p.i., n = 4.
The test system of data set [2] is MDA-MB-231 tumor xenograft. Briefly: Small-animal PET/CT imaging, ROI tumor uptake. The data set is classed as in vivo, BALB/c nude mice. The following applies: MDA-MB-231 xenograft, 30 min p.i., 6.5–9 MBq; n = 4.
The subject of data set [3] is MDA-MB-468 tumor xenograft. Briefly: Small-animal PET/CT imaging, ROI tumor uptake. The data set is classed as in vivo, BALB/c nude mice. The following applies: MDA-MB-468 xenograft, 30 min p.i., 6.5–9 MBq; n = 4.
The test system of a further data set is MX-1 tumor xenograft. Description: Small-animal PET/CT imaging, ROI tumor uptake. Format: in vivo, BALB/c nude mice. The following applies: MX-1 xenograft, 30 min p.i., 6.5–9 MBq; n = 4.
In data set [4] the test system is MDA-MB-231 xenograft mice. Description: Post-imaging biodistribution. The following applies: 1 h p.i., mean ± SD, n = 4. Format: in vivo, BALB/c nude mice. In a few lines:
(§1)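 Female BALB/c nude mice were injected s.c. in the right shoulder with 1.0 × 10⁷ cells (MDA-MB-231/MDA-MB-468 grown in L-15 without CO₂; MX-1 in high-glucose DMEM, 10% FBS, 5% CO₂). They were used at tumor size 0.8–1.0 cm and given ⁶⁸Ga-labelled test compound (6.5–9 MBq, 125 μL) by tail vein. PET/CT under 2.0% isoflurane ran at 30 min. Mice were euthanized at 1 h; tissues weighed, γ-counted, decay-corrected %ID/g, mean ± SD.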

Data set [5] has as its system MDA-MB-468 xenograft mice. Description: Post-imaging biodistribution. The data set is classed as in vivo, BALB/c nude mice. Particulars: 1 h p.i., mean ± SD, n = 4. The method in brief: as §1
A further data set deals with MX-1 xenograft mice. Briefly: Post-imaging biodistribution. The following applies: 1 h p.i., mean ± SD, n = 4. Format: in vivo, BALB/c nude mice. In a few lines:
as §1

The mark [6] stands for this setting: MCF-7 xenograft mice, 1 h p.i., n = 4.

In general, tissue uptake refers to the percentage of the injected dose found per gram of tissue. With `N=C(N)NCCC[C@@H]1NC(=O)CNC(=O)[C@H](CC(N)=O)NC(=O)[C@H](CCCCNC(=S)Nc2ccc(C[C@H]3CN(CC(=O)O)CCN(CC(=O)O)CCN3CC(=O)O)cc2)NC(=O)CC[C@@H](C(N)=O)NC1=O` [^68Ga-NGR, metal not drawn, reference compound] (K(NOTA(2S-Bn(4-NHCS)))NGRE-NH2; lactam N-5; C-terminus assumed), the tissue uptake at 1 h in “in vivo” was 0.87 ± 0.04 %ID/g. The “tumor uptake (biodistribution)” value in the data set on MCF-7 xenograft mice (setting [6]) is 0.14 ± 0.04 %ID/g.

As to “c(RGDyK)-PEG4-NOTA-click-PEG4-c(CNGRC) (bicyclic or more) [^68Ga-NGR-RGD]”, in data set [1], the “proportion of the intact tracer” value is reported as “exceeded 95%”. Besides, the “uptake by MCF-7 cells when pretreated with excess of blocking agents” value with MCF-7 cells is recorded as “decreased significantly”. The “tumor uptake (PET ROI), blocked by NGR” value in the data set with MCF-7 tumor xenograft (coinjected unlabeled NGR 20 mg/kg) is 0.80 ± 0.03 %ID/g. Further, the “tumor uptake (PET ROI), blocked by NGR-RGD” value with MCF-7 tumor xenograft (coinjected unlabeled NGR-RGD 20 mg/kg) was 0.28 ± 0.06 %ID/g. Further, the “tumor uptake (PET ROI), blocked by RGD” value in the data set with MCF-7 tumor xenograft (coinjected unlabeled RGD 20 mg/kg) is given as 0.37 ± 0.05 % ID/g. Also, in the data set with MCF-7 tumor xenograft (coinjected unlabeled RGD+NGR 20 mg/kg), the “tumor uptake (PET ROI), blocked by RGD+NGR” value is 0.31 ± 0.03 %ID/g. Also, the “tumor uptake (PET ROI)” value amounted to 1.03 ± 0.08 %ID/g in the data set with MCF-7 tumor xenograft (comparison of tumor types (Figure 5B)), 1.04 ± 0.06 %ID/g in [2], 0.76 ± 0.10 %ID/g in [3] and 0.41 ± 0.08 %ID/g with MX-1 tumor xenograft. The “tumor uptake (biodistribution), blocked with NGR-RGD” value with MCF-7 xenograft mice (MCF-7 xenograft mice, 1 h p.i., coinjection of excess unlabeled NGR-RGD, n = 4) amounted to 0.16 ± 0.04 %ID/g. The “tumor uptake (biodistribution), blocked with NGR” value in the data set on MCF-7 xenograft mice (MCF-7 xenograft mice, 1 h p.i., coinjection of excess unlabeled NGR, n = 4) is on record as 0.67 ± 0.02 %ID/g. Moreover, in the data set on MCF-7 xenograft mice (MCF-7 xenograft mice, 1 h p.i., coinjection of excess unlabeled RGD+NGR, n = 4), the “tumor uptake (biodistribution), blocked with RGD+NGR” value worked out at 0.20 ± 0.07 %ID/g. Also, the “tumor uptake (biodistribution), blocked with RGD” value in the data set with MCF-7 xenograft mice (MCF-7 xenograft mice, 1 h p.i., coinjection of excess unlabeled RGD, n = 4) was found to be 0.17 ± 0.04 %ID/g. In addition, the “tumor uptake (biodistribution)” value in the data set on MCF-7 xenograft mice (setting [6]) amounted to 1.02 ± 0.16 %ID/g; in data set [4], 0.53 ± 0.05 %ID/g; in [5], 0.28 ± 0.04 %ID/g; with MX-1 xenograft mice, 0.20 ± 0.03 %ID/g. Further, in the data set on MCF-7 xenograft mice (mouse, in vivo, 1 h), the “accumulation in the kidneys (biodistribution)” value worked out at 2.52 ± 0.30 %ID/g.
